Measurements taken from ChEMBL document CHEMBL4373700, “Synthesis and Structure-Activity Relationship Correlations of Gnidimacrin Derivatives as Potent HIV-1 Inhibitors and HIV Latency Reversing Agents” (J Med Chem, 2019).

How the values were obtained:
MT4 = experiment: Cytotoxicity against human MT4 cells measured after 3 days by CytoTox-Glo assay; assay type: cell-based; settings: mt4, 72 h
How it was run: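 MT4 cells cultured with a range of compound concentrations for 3 days. Viability by CytoTox-Glo, run per the manufacturer's protocol. CC50 is the concentration causing a 50% drop in viability.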

[1] = Agonist activity at Protein kinase C in human MT4 cells infected with HIV-1 NL4-3 assessed as inhibition of viral replication measured on day 3 post-infection by Nano-Glo luciferase assay
[2] = Half-life in Sprague-Dawley rat plasma at 0.05 mM measured up to 24 hrs by LCMS analysis; assay type: ADME, cell-free; settings: 50 µM
How it was run: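 Sprague Dawley rat plasma (sodium heparin) prewarmed 10 min at 37 °C. Compound added from 5 mM DMSO stock to a final 0.05 mM. Samples taken at 0, 0.5, 1, 2, 4, 6, 10 and 24 h, deproteinized with 2 volumes MeOH, centrifuged and filtered. Analysis by LCMS (C18, isocratic, ESI). Mean of three independent experiments.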

Protein kinase C (PKC) = experiment: Agonist activity at Protein kinase C in human U1 cells infected with HIV-1 NL4-3 assessed as induction of HIV-1 p24 production after 72 hrs by ELISA; assay type: cell-based
How it was run: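 Latency model: U1 cells (2 × 10^5 cells/mL) incubated with a range of compound concentrations at 37 °C for 72 h. p24 in the supernatant measured by ELISA. EC50 is the concentration giving 50% of maximal p24 induction, from nonlinear regression.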

Structure (SMILES) | CC50 (MT4) | IC50 [1] | t1/2 [2] | EC50 (Protein kinase C (PKC))
C=C(C)[C@]12C[C@@H](COC(=O)c3ccccc3)[C@@]34OC5(O[C@@H]1[C@@H]3[C@@H]1O[C@]1(COC(=O)c1ccccc1)[C@@H](O)[C@@]1(O)[C@H]4[C@H]([C@H](C)[C@@H]1OC(=O)c1ccccc1)[C@H](C)CCCCCC[C@H]5O)O2 | > 1 nM | > 1 nM |  | 
C=C(C)[C@]12C[C@@H](COC(=O)c3ccccc3)[C@@]34OC5(O[C@@H]1[C@@H]3[C@@H]1O[C@]1(COC(=O)c1ccccc1)[C@@H](O)[C@@]1(O)[C@H]4[C@H]([C@H](C)[C@@H]1OC(=O)c1ccccc1)[C@H](C)CCCCCC[C@H]5OC(=O)c1ccccc1)O2 | > 1 nM | > 1 nM |  | 
C=C(C)[C@]12C[C@@H](COC(=O)c3ccccc3)[C@@]34OC5(O[C@@H]1[C@@H]3[C@@H]1O[C@]1(CO)[C@@H](OC(=O)c1ccccc1)[C@@]1(O)[C@H]4[C@H]([C@H](C)[C@@H]1OC(=O)c1ccccc1)[C@H](C)CCCCCC[C@H]5O)O2 | > 1 nM | > 1 nM |  | 
C=C(C)[C@]12C[C@@H](COC(=O)c3ccccc3)[C@@]34OC5(O[C@@H]1[C@@H]3[C@@H]1O[C@]1(CO)[C@@H](O)[C@@]1(O)[C@H]4[C@H]([C@H](C)[C@@H]1OC(=O)c1ccc(OC)cc1)[C@H](C)CCCCCC[C@H]5O)O2 | > 1 nM | 0.17 nM |  | 
C=C(C)[C@]12C[C@@H](COC(=O)c3ccccc3)[C@@]34OC5(O[C@@H]1[C@@H]3[C@@H]1O[C@]1(CO)[C@@H](O)[C@@]1(O)[C@H]4[C@H]([C@H](C)[C@@H]1OC(=O)c1ccc3ccccc3c1)[C@H](C)CCCCCC[C@H]5O)O2 | > 1 nM | 0.15 nM | 26.17 h | 
C=C(C)[C@]12C[C@@H](COC(=O)c3ccccc3)[C@@]34OC5(O[C@@H]1[C@@H]3[C@@H]1O[C@]1(COC(=O)[C@@]13CC[C@@](C)(C(=O)O1)C3(C)C)[C@@H](O)[C@@]1(O)[C@H]4[C@H]([C@H](C)[C@@H]1OC(=O)c1ccccc1)[C@H](C)CCCCCC[C@H]5O)O2 | > 1 nM | > 1 nM |  | 
C=C(C)[C@]12C[C@@H](CO)[C@@]34OC5(O[C@@H]1[C@@H]3[C@@H]1O[C@]1(CO)[C@@H](O)[C@@]1(O)[C@H]4[C@H]([C@H](C)[C@@H]1O)[C@H](C)CCCCCC[C@H]5O)O2 | > 1 nM | > 1 nM |  | 
C=C(C)[C@]12C[C@@H](COC(=O)c3ccccc3)[C@@]34OC5(O[C@@H]1[C@@H]3[C@@H]1O[C@]1(CO)[C@@H](O)[C@@]1(O)[C@H]4[C@H]([C@H](C)[C@@H]1OC(=O)c1ccccc1)[C@H](C)CCCCCC[C@H]5OC(=O)c1ccc3ccccc3c1)O2 | > 1 nM | > 1 nM |  | 
C=C(C)[C@]12C[C@@H](COC(=O)c3ccccc3)[C@@]34OC5(O[C@@H]1[C@@H]3[C@@H]1O[C@]1(COC(=O)/C=C/c1ccc(OC)cc1)[C@@H](O)[C@@]1(O)[C@H]4[C@H]([C@H](C)[C@@H]1OC(=O)c1ccccc1)[C@H](C)CCCCCC[C@H]5O)O2 | > 1 nM | > 1 nM |  | 
CC(C)[C@]12C[C@@H](COC(=O)c3ccccc3)[C@@]34OC5(O[C@@H]1[C@@H]3[C@@H]1O[C@]1(CO)[C@@H](O)[C@@]1(O)[C@H]4[C@H]([C@H](C)[C@@H]1OC(=O)c1ccccc1)[C@H](C)CCCCCC[C@H]5O)O2 | > 1 nM | 0.18 nM |  | 
C=C(C)[C@]12C[C@@H](COC(=O)c3ccccc3)[C@@]34OC5(O[C@@H]1[C@@H]3[C@@H]1O[C@]1(CO)[C@@H](O)[C@@]1(O)[C@H]4[C@H]([C@H](C)[C@@H]1OC(=O)c1ccccc1)[C@H](C)CCCCCC[C@H]5OC(=O)c1ccc([N+](=O)[O-])cc1)O2 | > 1 nM | > 1 nM |  | 
C=C(C)[C@]12C[C@@H](COC(=O)c3ccccc3)[C@@]34OC5(O[C@@H]1[C@@H]3[C@@H]1O[C@]1(CO)C(=O)[C@@]1(O)[C@H]4[C@H]([C@H](C)[C@@H]1OC(=O)c1ccccc1)[C@H](C)CCCCCC[C@H]5O)O2 | > 1 nM | > 1 nM |  | > 3.9 nM
C=C(C)[C@]12C[C@@H](COC(=O)c3ccccc3)[C@@]34OC5(O[C@@H]1[C@@H]3[C@@H]1O[C@]1(COC(=O)C1(C)COC(C)(C)OC1)[C@@H](O)[C@@]1(O)[C@H]4[C@H]([C@H](C)[C@@H]1OC(=O)c1ccccc1)[C@H](C)CCCCCC[C@H]5O)O2 | > 1 nM | > 1 nM |  | 
C=C(C)[C@]12C[C@@H](COC(=O)c3ccccc3)[C@@]34OC5(O[C@@H]1[C@@H]3[C@@H]1O[C@]1(CO)[C@@H](O)[C@@]1(O)[C@H]4[C@H]([C@H](C)[C@@H]1OC(=O)c1ccccc1)[C@H](C)CCCCCC[C@H]5OC(C)=O)O2 | > 1 nM | 0.09 nM |  | 
C=C(C)[C@]12C[C@@H](COC(=O)c3ccccc3)[C@@]34OC5(O[C@@H]1[C@@H]3[C@@H]1O[C@]1(CO)[C@@H](O)[C@@]1(O)[C@H]4[C@H]([C@H](C)[C@@H]1OC(=O)c1ccccc1)[C@H](C)CCCCCC[C@H]5OC(=O)/C=C/c1ccccc1)O2 | > 1 nM | > 1 nM |  | 
C=C(C)[C@]12C[C@@H](COC(=O)c3ccccc3)[C@@]34OC5(O[C@@H]1[C@@H]3[C@@H]1O[C@]1(CO)[C@@H](OC(C)=O)[C@@]1(O)[C@H]4[C@H]([C@H](C)[C@@H]1OC(=O)c1ccccc1)[C@H](C)CCCCCC[C@H]5O)O2 | > 1 nM | > 1 nM |  | 
C=C(C)[C@]12C[C@@H](COC(=O)c3ccccc3)[C@@]34OC5(O[C@@H]1[C@@H]3[C@@H]1O[C@]1(COC(C)=O)[C@@H](O)[C@@]1(O)[C@H]4[C@H]([C@H](C)[C@@H]1OC(=O)c1ccccc1)[C@H](C)CCCCCC[C@H]5O)O2 | > 1 nM | > 1 nM |  | 
C=C(C)[C@]12C[C@@H](COC(=O)c3ccccc3)[C@@]34OC5(O[C@@H]1[C@@H]3[C@@H]1O[C@]1(COC(=O)CCC(=O)O)[C@@H](O)[C@@]1(O)[C@H]4[C@H]([C@H](C)[C@@H]1OC(=O)c1ccccc1)[C@H](C)CCCCCC[C@H]5O)O2 | > 1 nM | > 1 nM |  | 
C=C(C)[C@]12C[C@@H](COC(=O)c3ccccc3)[C@@]34OC5(O[C@@H]1[C@@H]3[C@@H]1O[C@]1(CO)[C@@H](O)[C@@]1(O)[C@H]4[C@H]([C@H](C)[C@@H]1O)[C@H](C)CCCCCC[C@H]5O)O2 | > 1 nM | > 1 nM |  | 
C=C(C)[C@]12C[C@@H](COC(=O)c3ccccc3)[C@@]34OC5(O[C@@H]1[C@@H]3[C@@H]1O[C@]1(CO)[C@@H](O)[C@@]1(O)[C@H]4[C@H]([C@H](C)[C@@H]1OC(=O)c1ccccc1)[C@H](C)CCCCCC[C@H]5OC(=O)/C(C)=C/C)O2 | > 1 nM | > 1 nM |  | 
C=C(C)[C@]12C[C@@H](COC(=O)c3ccccc3)[C@@]34OC5(O[C@@H]1[C@@H]3[C@@H]1O[C@]1(CO)[C@@H](O)[C@@]1(O)[C@H]4[C@H]([C@H](C)[C@@H]1OC(=O)c1ccccc1)[C@H](C)CCCCCC[C@H]5OC(=O)c1ccccc1)O2 | > 1 nM | > 1 nM |  | 
C=C(C)[C@]12C[C@@H](COC(=O)c3ccccc3)[C@@]34OC5(O[C@@H]1[C@@H]3[C@@H]1O[C@]1(CO)[C@@H](O)[C@@]1(O)[C@H]4[C@H]([C@H](C)[C@@H]1OC(=O)/C=C/c1ccccc1)[C@H](C)CCCCCC[C@H]5O)O2 | > 1 nM | > 1 nM |  | 
C=C(C)[C@]12C[C@@H](COC(=O)c3ccccc3)[C@@]34OC5(O[C@@H]1[C@@H]3[C@@H]1O[C@]1(CO)[C@@H](O)[C@@]1(O)[C@H]4[C@H]([C@H](C)[C@@H]1OC(=O)c1ccccc1)[C@H](C)CCCCCC[C@H]5OC(=O)c1ccc(OC)cc1)O2 | > 1 nM | > 1 nM |  | 
C=C(C)[C@]12C[C@@H](COC(=O)c3ccccc3)[C@@]34OC5(O[C@@H]1[C@@H]3[C@@H]1O[C@]1(COC(C)=O)[C@@H](OC(C)=O)[C@@]1(O)[C@H]4[C@H]([C@H](C)[C@@H]1OC(=O)c1ccccc1)[C@H](C)CCCCCC[C@H]5OC(C)=O)O2 | > 1 nM | > 1 nM |  | 
C=C(C)[C@]12C[C@@H](COC(=O)c3ccccc3)[C@@]34OC5(O[C@@H]1[C@@H]3[C@@H]1O[C@]1(CO)[C@@H](O)[C@@]1(O)[C@H]4[C@H]([C@H](C)[C@@H]1OC(=O)c1ccc([N+](=O)[O-])cc1)[C@H](C)CCCCCC[C@H]5O)O2 | > 1 nM | 0.22 nM |  | 
C=C(C)[C@]12C[C@@H](COC(=O)c3ccccc3)[C@@]34OC5(O[C@@H]1[C@@H]3[C@@H]1O[C@]1(COC(=O)C(C)(C)CC(=O)O)[C@@H](O)[C@@]1(O)[C@H]4[C@H]([C@H](C)[C@@H]1OC(=O)c1ccccc1)[C@H](C)CCCCCC[C@H]5O)O2 | > 1 nM | > 1 nM |  | 
C=C(C)[C@]12C[C@@H](COC(=O)c3ccccc3)[C@@]34OC5(O[C@@H]1[C@@H]3[C@@H]1O[C@]1(COC(=O)CC(C)(C)C(=O)O)[C@@H](O)[C@@]1(O)[C@H]4[C@H]([C@H](C)[C@@H]1OC(=O)c1ccccc1)[C@H](C)CCCCCC[C@H]5O)O2 | > 1 nM | > 1 nM |  | 
